Columns and labels:
[1] = Volume of distribution in CD1 mouse at 1 mg/kg, iv administered as single dose by LC-MS/MS analysis; format: ADME, organism-based; details: in vivo
In short: (§1)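 Male CD-1 mice (n = 2) received a single intravenous dose at a nominal 1 mg/kg.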

[2] = Clearance in CD1 mouse at 1 mg/kg, iv administered as single dose by LC-MS/MS analysis; format: ADME, organism-based; details: in vivo; in short: as §1
[3] = target: T1, Poly(ADP-ribose) glycohydrolase (Homo sapiens, UniProt Q86W56); assay: Inhibition of human full length PARG using Bt-NAD ribosylated PARP1 substrate after 10 mins by TR-FRET assay
T1 sequence (Q86W56 whole entry): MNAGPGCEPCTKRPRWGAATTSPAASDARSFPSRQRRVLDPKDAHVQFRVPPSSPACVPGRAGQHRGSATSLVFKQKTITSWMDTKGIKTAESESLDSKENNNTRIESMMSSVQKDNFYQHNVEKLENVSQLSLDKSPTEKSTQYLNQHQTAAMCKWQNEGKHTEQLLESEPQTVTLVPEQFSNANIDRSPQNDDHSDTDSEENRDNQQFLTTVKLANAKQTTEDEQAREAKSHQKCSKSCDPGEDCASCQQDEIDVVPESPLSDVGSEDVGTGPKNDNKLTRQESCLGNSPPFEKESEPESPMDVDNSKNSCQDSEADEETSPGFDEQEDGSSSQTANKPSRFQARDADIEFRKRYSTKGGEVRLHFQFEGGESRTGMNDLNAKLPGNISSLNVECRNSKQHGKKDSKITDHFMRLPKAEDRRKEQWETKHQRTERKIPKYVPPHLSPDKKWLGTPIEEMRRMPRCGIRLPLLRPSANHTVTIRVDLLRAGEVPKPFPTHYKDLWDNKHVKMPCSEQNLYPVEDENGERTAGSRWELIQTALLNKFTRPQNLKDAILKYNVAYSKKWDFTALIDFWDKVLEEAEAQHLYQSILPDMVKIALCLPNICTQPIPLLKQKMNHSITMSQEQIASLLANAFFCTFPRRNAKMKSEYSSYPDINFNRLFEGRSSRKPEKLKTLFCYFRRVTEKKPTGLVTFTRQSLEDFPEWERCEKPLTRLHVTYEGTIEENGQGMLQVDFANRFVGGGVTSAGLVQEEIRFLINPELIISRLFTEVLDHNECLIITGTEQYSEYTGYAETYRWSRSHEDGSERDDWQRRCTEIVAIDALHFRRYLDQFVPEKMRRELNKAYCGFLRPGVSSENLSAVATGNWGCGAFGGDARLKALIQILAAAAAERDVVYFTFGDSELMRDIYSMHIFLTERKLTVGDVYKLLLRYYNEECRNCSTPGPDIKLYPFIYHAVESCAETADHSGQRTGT

[4] = Efflux ratio of apparent permeability in human Caco2 cells; details: Caco-2
Cytochrome P450 3A4 = Cytochrome P450 3A4 (Homo sapiens, UniProt P08684); assay: Inhibition of CYP3A4 (unknown origin); format: ADME
Cytochrome P450 3A4, sequence (P08684 whole entry): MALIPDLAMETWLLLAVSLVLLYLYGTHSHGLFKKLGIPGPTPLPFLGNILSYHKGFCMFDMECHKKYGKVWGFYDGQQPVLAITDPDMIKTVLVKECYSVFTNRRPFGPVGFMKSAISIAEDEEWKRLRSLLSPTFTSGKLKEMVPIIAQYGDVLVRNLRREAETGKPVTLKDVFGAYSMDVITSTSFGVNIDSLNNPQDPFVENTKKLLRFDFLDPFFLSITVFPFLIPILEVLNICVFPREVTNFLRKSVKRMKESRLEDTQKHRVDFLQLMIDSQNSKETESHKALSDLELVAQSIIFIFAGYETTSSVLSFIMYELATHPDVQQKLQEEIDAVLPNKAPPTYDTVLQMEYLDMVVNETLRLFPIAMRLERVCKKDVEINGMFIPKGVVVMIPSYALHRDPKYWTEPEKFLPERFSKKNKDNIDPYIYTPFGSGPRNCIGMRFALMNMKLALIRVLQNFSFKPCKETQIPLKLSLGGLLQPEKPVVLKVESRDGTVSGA

[5] = Oral bioavailability in CD1 mouse at 5 mg/kg administered as single dose by LC-MS/MS analysis; format: ADME, organism-based; details: in vivo
In short: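 Male CD-1 mice (n = 2) were dosed orally at a nominal 5 mg/kg, with a separate intravenous group (n = 2) at a nominal 1 mg/kg for comparison.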

[6] = Half life in CD1 mouse at 1 mg/kg, iv administered as single dose by LC-MS/MS analysis; format: ADME, organism-based; details: in vivo; in short: as §1
[7] = target: T1, Poly(ADP-ribose) glycohydrolase; assay: Inhibition of PARG in human HeLa cells assessed as induction of MMS-induced PAR chains preincubated for 1 hr followed by MMS addition and measured after 1 hr by Alexofluor 488-conjugated secondary antibody and Hoechst 33342 staining based assay; format: cell-based
In short: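 Acute (1 h) cell-based proof-of-mechanism assay measuring persistence of PAR chains, i.e. blockade of PARG-mediated PAR degradation, across a dose range. EC50 values are means of at least 4 independent measurements, with standard deviations.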

[8] = system: PARG (human, full length); assay: Selectivity ratio of cytotoxicity for human HeLa cells to EC50 for human full length PARG; format: toxicity, cell-based
[9] = Clearance in mouse liver microsomes
Cytochrome P450 2C9 = Cytochrome P450 2C9 (Homo sapiens, UniProt P11712); assay: Inhibition of CYP2C9 (unknown origin); format: ADME
Cytochrome P450 2C9, sequence (P11712 whole entry): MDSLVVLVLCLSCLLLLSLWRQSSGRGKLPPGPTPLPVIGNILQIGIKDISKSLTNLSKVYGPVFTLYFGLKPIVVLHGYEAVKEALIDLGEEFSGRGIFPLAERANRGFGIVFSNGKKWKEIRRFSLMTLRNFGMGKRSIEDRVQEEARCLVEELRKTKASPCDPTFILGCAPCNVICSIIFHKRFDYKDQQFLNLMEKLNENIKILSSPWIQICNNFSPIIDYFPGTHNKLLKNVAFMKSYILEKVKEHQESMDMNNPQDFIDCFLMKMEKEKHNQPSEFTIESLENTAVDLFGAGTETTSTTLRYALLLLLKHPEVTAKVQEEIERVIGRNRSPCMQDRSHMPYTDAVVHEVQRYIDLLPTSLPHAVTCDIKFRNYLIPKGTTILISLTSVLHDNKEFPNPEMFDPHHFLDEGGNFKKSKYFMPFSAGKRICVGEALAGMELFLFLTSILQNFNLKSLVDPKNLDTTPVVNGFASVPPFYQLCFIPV

[10] = AUC in CD1 mouse at 1 mg/kg, iv administered as single dose by LC-MS/MS analysis; format: ADME, organism-based; details: in vivo; in short: as §1
[11] = Solubility of the compound; format: physicochemical
Cytochrome P450 2D6 = Cytochrome P450 2D6 (Homo sapiens, UniProt P10635); assay: Inhibition of CYP2D6 (unknown origin); format: ADME
Cytochrome P450 2D6, sequence (P10635 whole entry): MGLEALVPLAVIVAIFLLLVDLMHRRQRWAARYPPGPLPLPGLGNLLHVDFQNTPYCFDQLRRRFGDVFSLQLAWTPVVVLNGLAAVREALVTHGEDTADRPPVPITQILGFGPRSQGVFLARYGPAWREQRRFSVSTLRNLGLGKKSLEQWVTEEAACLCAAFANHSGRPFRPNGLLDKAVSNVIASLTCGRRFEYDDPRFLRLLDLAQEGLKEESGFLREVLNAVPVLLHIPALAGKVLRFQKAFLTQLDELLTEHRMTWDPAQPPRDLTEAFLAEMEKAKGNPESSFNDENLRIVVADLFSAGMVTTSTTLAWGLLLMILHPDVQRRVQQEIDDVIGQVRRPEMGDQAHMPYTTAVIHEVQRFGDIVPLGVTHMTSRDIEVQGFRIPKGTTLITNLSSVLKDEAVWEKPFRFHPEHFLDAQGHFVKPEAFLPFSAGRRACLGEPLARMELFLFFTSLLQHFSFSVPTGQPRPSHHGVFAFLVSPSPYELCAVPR

[12] = Clearance in human liver microsomes
[13] = Clearance in mouse hepatocytes assessed per million cells
[14] = Apparent permeability across apical to basolateral side in human Caco2 cells; format: ADME, cell-based; details: Caco-2
CYP1A = target: T2, CYP1A (Homo sapiens, UniProt P04798+P05177); assay: Inhibition of CYP1A (unknown origin); format: ADME, protein assay
T2 sequence (P04798 whole entry): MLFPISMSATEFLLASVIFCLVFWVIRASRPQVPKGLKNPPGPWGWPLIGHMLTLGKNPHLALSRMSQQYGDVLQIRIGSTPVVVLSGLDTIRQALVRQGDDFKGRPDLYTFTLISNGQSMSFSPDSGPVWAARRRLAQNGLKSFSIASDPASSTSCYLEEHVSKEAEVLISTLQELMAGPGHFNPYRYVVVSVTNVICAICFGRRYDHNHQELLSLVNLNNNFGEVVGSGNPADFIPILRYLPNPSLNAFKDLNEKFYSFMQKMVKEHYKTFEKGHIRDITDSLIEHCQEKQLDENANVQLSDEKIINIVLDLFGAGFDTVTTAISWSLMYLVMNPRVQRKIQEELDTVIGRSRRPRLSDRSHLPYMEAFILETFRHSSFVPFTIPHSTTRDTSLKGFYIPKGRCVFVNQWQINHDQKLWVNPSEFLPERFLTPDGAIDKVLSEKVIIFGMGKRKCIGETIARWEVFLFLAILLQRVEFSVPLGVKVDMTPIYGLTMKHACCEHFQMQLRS
T2 sequence (P05177 whole entry): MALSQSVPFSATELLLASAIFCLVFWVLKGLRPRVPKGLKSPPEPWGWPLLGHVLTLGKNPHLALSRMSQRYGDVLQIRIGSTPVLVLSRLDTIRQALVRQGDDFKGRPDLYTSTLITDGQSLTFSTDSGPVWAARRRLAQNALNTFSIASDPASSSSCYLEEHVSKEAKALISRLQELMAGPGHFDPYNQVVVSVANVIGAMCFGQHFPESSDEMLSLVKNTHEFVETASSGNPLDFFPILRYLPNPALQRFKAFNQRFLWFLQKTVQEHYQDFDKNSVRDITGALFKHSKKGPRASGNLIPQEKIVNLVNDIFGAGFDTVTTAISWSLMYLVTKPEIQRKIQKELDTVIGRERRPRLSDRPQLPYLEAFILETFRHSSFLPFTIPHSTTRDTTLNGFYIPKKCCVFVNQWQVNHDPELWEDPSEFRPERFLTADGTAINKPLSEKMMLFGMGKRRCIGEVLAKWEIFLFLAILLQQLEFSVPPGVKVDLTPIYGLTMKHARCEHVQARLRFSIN

Cytochrome P450 2C19 = Cytochrome P450 2C19 (Homo sapiens, UniProt P33261); assay: Inhibition of CYP2C19 (unknown origin); format: ADME
Cytochrome P450 2C19, sequence (P33261 whole entry): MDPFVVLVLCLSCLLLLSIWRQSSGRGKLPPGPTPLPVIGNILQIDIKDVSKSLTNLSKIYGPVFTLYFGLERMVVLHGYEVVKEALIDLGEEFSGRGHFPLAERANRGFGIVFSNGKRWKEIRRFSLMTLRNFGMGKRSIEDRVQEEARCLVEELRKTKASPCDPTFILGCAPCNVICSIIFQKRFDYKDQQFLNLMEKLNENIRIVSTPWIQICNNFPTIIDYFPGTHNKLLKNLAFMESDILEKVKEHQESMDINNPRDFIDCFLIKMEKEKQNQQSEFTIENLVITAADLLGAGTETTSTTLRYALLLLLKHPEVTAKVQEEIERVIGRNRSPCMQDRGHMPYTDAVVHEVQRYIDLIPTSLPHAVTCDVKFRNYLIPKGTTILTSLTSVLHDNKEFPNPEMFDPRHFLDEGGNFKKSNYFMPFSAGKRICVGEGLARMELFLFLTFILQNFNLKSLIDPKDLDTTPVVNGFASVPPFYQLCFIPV

[15] = Solubility of the compound by turbidimetric method; format: physicochemical
HeLa = assay: Cytotoxicity against human HeLa cells after 72 hrs by Hoechst 33342 staining based assay; format: cell-based
[16] = Partition coefficient, log D of compound at pH 7.4; format: physicochemical; details: octanol/water

Row | Vd [1] | clearance [2] | EC50 [3] | efflux ratio [4] | IC50 (Cytochrome P450 3A4) | bioavailability [5] | half-life [6] | EC50 [7] | microsomal CLint [9] | IC50 (Cytochrome P450 2C9) | AUC [10] | solubility [11] | IC50 (Cytochrome P450 2D6) | microsomal CLint [12] | hepatocyte CLint [13] | Papp A→B [14] | IC50 (CYP1A) | IC50 (Cytochrome P450 2C19) | Compound | selectivity ratio [8] | further results
1 | 1.4 L/kg | 66.7 mL/min/kg | 0.069 µM | 34 | > 10 µM | 41% | 22 min | 0.25 µM | 16 µL/min/mg | > 10 µM | 250 ng·h/mL | > 100 µM | > 10 µM | 9.2 µL/min/mg | 24 µL/min/1e6 cells | 1 ×10⁻⁶ cm/s | > 10 µM | > 10 µM | Cn1cc(Cn2c(=O)c3cc(S(=O)(=O)NC4(C)CC4)ccc3n(CC3COC3)c2=O)cn1 | > 100 | 
2 |  |  | 3.9 µM |  |  |  |  | 1.8 µM |  |  |  |  |  |  |  |  |  |  | Cn1c(=O)c2cc(S(=O)(=O)NC3(C)CC3)ccc2n(C)c1=O |  | solubility kinetic [15]: > 100 µM; Activity (HeLa): > 30 µM; logD [16]: 1.73
3 | 2.5 L/kg | 167 mL/min/kg | 0.34 µM | 21 | > 25 µM | 25% | 12 min | 0.28 µM | 22 µL/min/mg | > 25 µM | 90 ng·h/mL | > 100 µM | > 25 µM | 19 µL/min/mg | 25 µL/min/1e6 cells | 1.9 ×10⁻⁶ cm/s | > 25 µM | > 25 µM | Cc1cc(Cn2c(=O)c3cc(S(=O)(=O)NC4(C)CC4)ccc3n(CC3COC3)c2=O)on1 | > 100 | 
